According to PMC3580291 (Cell Calcium, 2013):
Where two headings read alike, the source gives them in different places. Values belong to the compound of their own block, whether it stands above or below them.

Legend:
Orai1 currents = settings: cited from earlier work
Orai2 = settings: high concentrations (50 μM), compared with Orai1; cited from earlier work
CRAC currents = settings: cited from earlier work
STIM1/Orai1 currents = STIM1/Orai1 currents (Homo sapiens, UniProt Q96D31); test: whole-cell patch-clamp of STIM1-mediated Orai1 currents in HEK293 cells; assay type: cell-based; settings: for inhibition of maximally activated STIM1/Orai1 currents: whole cell inward current at −74 mV, HEK293; for kinetics of Orai1 current inhibition, slower than La^3+: relative to La^3+; for recovery of Orai1 currents upon wash-out: after full block by 10 μM, 4–5 min wash-out with 10 mM Ca^2+ solution
Method in brief: (§1)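 HEK293 cells transfected with CFP-STIM1 plus YFP-Orai construct and recorded 24 h later. Whole-cell patch clamp at 20–24 °C with passive store depletion via a pipette containing (mM) 145 Cs methanesulfonate, 20 EGTA, 3.5 MgCl2, 8 NaCl, 10 HEPES, pH 7.2. Bath contained 10 mM CaCl2, pH 7.4. Ramps from −90 to +90 mV over 1 s, every 5 s, from 0 mV holding. Inward current taken at −74 mV. Leak correction used the initial trace or post-10 μM La3+ trace.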

Orai3 = settings: cited from earlier work
[1] = test system: interleukin-2 (IL-2) production in lymphocytes; settings: cited from earlier work
[2] = test system: CRAC/SOC currents in RBL cells; settings: 30 μM; cited from earlier work
STIM1/Orai3 currents = STIM1/Orai3 currents (Homo sapiens, UniProt Q9BRQ5); test: whole-cell patch-clamp of STIM1-mediated Orai3 currents in HEK293 cells; assay type: cell-based; settings: for inhibition of maximally activated STIM1/Orai3 currents: 10 μM, whole cell inward current at −74 mV, HEK293; for recovery of Orai3 currents upon wash-out: after full block by 10 μM, 4–5 min wash-out with 10 mM Ca^2+ solution
Method in brief: as §1

human lung mast cells = settings: 3 μM; cited from earlier work
[3] = molecular target: STIM1-CFP/Orai1-YFP interaction (Homo sapiens, UniProt Q13586+Q96D31); test: confocal FRET microscopy of STIM1/Orai1 coupling; assay type: cell-based; settings: 10 μM after store-depletion by thapsigargin; HEK cells
Method in brief: (§2)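 HEK293 cells transfected with CFP/YFP-tagged STIM1 and/or Orai1 and imaged 24 h later by confocal FRET microscopy with 457/488/514 nm laser lines. CFP, FRET and YFP images used about 900–1500 ms illumination. Crosstalk and cross-excitation factors were set per construct daily. Pixelwise corrected FRET (NFRET) was computed after background subtraction, limited to CFP:YFP molar ratio 1:10–10:1. Data given as mean ± S.E.M.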

[4] = molecular target: 2-APB stimulated Orai3 currents (Homo sapiens, UniProt Q9BRQ5); test: whole-cell patch-clamp of 2-APB stimulated Orai3 currents; assay type: cell-based
[5] = test system: endogenous CRAC channels of RBL-2H3 cells; test: whole-cell patch-clamp of endogenous CRAC currents in RBL-2H3 cells; assay type: cell-based, rat; settings: 10 μM; passive store-depletion; −74 mV
Method in brief: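 RBL-2H3 cells grown in RPMI 1640 with 10% FBS, 1% penicillin–streptomycin and 1% L-glutamine at 37 °C, 5% CO2. Endogenous CRAC current activated by passive store depletion (20 mM EGTA pipette) in whole-cell mode. Inward current at −74 mV followed during perfusion of 10 μM test compound, with 10 μM La3+ as reference.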

L-type Ca^2+ channels = L-type Ca^2+ channels (Homo sapiens, UniProt Q13936); test: whole-cell patch-clamp of L-type Ca2+ channel expressing HEK293 cells; assay type: cell-based; settings: 10 μM
rat-TRPV6 channels = rat-TRPV6 channels (Rattus norvegicus, UniProt Q9R186); test: whole-cell patch-clamp of TRPV6 expressing HEK293 cells; assay type: cell-based; settings: 10 μM, −74 mV
[6] = molecular target: STIM1/Orai1 D110/112/114A (Homo sapiens, UniProt Q96D31, D110A/D112A/D114A); assay type: cell-based; settings: 10 μM
STIM1/Orai1 E106D = STIM1/Orai1 E106D (Homo sapiens, UniProt Q96D31, E106D); test: whole-cell patch-clamp of STIM1-activated Orai1 E106D pore mutant currents; assay type: cell-based
Method in brief: as §1

CaV1.2 (L-type) = CaV1.2 (L-type) (Homo sapiens, UniProt Q13936); test: selectivity profile, over-expressed ion channel; assay type: cell-based; settings: Activity (IC50), antagonistic action; Human CaV1.2 (L-type)
[7] = molecular target: CFP-STIM1/YFP-STIM1 oligomerization (Homo sapiens, UniProt Q13586); test: confocal FRET microscopy of STIM1 oligomerization; assay type: cell-based; settings: 10 μM applied 5 min before store-depletion with 2 μM thapsigargin
Method in brief: as §2

HEK293 cells = assay type: cell-based
[8] = test system: STIM1 clustering in smooth muscle cells; settings: cited from earlier work
RBL mast cells = settings: read-out: IC50 on RBL mast cells; cited from earlier work

Sequence of STIM1/Orai1 currents (Q96D31 whole entry): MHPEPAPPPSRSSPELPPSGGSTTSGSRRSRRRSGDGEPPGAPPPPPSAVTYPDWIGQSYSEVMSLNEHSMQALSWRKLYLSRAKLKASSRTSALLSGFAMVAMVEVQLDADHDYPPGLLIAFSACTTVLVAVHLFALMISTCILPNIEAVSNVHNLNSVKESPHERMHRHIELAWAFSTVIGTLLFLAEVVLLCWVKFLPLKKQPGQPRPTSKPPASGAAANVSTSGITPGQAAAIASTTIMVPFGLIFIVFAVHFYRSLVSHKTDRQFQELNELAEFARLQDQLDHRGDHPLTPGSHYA
Sequence of STIM1/Orai1 currents (Q13586 23-685 partner): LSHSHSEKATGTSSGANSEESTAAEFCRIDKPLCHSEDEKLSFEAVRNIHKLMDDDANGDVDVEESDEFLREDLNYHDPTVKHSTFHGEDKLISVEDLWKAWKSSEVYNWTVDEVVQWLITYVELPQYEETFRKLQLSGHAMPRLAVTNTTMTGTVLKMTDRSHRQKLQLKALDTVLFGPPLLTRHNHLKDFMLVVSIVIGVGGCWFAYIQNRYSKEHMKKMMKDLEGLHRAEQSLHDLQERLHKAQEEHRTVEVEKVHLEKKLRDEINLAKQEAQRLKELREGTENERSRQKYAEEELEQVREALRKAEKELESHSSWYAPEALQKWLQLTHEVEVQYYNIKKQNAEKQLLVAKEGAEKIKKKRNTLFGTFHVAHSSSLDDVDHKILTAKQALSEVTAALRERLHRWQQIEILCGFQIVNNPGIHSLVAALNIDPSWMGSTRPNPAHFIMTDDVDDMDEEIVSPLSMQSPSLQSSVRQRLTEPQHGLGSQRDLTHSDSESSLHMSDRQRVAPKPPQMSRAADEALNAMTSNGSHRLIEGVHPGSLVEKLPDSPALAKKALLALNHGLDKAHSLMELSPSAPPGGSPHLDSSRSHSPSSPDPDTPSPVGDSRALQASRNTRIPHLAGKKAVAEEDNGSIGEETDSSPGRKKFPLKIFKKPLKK
Sequence of L-type Ca^2+ channels (Q13936 1-2138 isoform Q13936-20): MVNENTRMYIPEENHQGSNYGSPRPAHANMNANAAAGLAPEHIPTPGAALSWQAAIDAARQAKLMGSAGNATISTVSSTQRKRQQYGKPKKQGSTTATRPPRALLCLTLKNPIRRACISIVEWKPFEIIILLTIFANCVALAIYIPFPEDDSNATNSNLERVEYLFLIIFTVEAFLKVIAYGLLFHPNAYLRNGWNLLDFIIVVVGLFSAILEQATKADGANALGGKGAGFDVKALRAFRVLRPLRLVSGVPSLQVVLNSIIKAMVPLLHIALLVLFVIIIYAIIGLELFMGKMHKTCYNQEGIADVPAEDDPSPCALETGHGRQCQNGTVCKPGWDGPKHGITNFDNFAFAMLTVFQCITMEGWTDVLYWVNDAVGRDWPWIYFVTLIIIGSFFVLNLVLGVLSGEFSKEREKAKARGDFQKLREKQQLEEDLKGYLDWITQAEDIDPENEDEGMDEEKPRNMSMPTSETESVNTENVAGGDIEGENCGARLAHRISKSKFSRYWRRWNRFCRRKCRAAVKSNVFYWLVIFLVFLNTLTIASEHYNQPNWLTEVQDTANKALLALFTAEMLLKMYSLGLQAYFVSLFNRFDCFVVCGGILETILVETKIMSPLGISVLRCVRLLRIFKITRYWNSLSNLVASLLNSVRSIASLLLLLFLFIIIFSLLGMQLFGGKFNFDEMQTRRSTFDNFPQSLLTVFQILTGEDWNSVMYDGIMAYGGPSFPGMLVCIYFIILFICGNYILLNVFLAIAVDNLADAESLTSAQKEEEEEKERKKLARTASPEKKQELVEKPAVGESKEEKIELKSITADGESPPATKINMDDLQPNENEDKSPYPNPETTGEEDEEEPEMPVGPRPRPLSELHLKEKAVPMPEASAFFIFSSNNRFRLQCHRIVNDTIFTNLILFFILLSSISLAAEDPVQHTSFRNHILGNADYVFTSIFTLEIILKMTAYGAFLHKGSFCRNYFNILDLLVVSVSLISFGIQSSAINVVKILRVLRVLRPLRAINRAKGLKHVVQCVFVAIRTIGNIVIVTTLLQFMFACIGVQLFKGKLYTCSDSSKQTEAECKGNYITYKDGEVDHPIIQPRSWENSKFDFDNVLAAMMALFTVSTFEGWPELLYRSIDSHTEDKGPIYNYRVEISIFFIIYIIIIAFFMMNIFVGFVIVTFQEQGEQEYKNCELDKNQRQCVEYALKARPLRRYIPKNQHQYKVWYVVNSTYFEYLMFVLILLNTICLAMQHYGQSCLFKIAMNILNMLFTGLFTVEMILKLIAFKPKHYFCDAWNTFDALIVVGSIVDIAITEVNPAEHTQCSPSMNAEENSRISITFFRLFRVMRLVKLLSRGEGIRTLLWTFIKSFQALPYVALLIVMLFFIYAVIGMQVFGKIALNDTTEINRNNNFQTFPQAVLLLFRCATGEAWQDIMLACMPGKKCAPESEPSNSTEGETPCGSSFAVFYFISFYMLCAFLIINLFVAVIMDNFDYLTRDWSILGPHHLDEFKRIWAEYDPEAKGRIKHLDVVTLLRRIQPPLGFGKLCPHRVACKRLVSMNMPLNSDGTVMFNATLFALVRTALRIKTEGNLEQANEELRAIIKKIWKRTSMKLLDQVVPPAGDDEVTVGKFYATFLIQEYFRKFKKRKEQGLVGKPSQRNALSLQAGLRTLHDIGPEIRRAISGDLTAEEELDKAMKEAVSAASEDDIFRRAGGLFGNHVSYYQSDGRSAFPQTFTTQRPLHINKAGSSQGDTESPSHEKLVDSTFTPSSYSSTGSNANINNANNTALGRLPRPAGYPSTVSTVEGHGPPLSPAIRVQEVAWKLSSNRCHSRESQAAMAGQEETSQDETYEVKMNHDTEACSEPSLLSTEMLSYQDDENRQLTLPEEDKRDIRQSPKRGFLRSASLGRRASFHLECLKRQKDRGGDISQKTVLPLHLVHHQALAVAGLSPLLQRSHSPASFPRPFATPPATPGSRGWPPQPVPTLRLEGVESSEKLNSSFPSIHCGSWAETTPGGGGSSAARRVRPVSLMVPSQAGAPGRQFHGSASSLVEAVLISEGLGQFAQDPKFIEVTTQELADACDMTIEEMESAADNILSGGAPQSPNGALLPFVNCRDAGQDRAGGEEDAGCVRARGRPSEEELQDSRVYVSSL
Sequence of L-type Ca^2+ channels (Q08289 whole entry partner): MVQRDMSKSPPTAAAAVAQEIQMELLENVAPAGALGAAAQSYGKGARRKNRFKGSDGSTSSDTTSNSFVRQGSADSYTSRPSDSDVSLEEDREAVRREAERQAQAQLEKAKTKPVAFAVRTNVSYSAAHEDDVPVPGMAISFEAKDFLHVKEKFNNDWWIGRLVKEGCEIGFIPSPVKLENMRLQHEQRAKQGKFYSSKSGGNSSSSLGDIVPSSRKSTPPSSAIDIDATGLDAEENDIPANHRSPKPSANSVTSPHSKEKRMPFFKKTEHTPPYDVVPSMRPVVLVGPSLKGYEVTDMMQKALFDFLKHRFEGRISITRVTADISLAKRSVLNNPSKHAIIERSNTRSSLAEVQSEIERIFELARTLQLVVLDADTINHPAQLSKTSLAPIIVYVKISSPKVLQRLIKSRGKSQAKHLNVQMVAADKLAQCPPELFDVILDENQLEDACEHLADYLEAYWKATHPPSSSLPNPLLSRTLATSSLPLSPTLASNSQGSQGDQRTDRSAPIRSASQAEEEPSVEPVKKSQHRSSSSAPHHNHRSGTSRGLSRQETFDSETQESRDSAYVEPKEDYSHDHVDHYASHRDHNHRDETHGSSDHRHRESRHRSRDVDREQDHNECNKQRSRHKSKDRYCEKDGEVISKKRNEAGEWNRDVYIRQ
Sequence of L-type Ca^2+ channels (P54289 25-1103 partner): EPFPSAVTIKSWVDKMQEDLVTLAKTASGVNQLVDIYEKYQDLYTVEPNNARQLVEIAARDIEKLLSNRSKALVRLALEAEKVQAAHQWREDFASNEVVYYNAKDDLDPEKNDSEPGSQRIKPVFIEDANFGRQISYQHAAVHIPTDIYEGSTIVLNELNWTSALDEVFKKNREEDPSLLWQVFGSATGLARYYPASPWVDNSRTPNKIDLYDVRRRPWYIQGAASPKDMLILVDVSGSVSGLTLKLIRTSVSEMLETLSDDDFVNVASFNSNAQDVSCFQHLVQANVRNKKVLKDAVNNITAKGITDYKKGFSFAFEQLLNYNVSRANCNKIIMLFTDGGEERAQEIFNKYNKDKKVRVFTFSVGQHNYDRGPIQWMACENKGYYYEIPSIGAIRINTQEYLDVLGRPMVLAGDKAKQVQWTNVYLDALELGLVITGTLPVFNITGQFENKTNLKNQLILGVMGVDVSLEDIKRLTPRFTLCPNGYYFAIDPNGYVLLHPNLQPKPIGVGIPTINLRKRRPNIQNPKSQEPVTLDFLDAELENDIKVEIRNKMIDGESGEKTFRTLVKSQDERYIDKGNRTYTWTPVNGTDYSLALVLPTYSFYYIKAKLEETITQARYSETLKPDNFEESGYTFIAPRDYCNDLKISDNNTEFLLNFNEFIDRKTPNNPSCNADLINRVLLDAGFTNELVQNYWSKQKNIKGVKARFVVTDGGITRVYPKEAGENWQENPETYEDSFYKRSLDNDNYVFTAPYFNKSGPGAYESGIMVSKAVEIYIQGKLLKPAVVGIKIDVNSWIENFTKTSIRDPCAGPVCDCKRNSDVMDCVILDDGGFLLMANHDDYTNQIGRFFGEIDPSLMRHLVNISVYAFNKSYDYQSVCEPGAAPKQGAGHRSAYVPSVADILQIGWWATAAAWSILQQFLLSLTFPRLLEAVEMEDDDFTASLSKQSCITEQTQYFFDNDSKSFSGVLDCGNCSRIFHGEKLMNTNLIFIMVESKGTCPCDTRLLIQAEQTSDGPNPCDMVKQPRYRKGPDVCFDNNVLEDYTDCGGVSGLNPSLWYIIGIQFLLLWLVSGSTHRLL
Sequence of STIM1/Orai1 E106D (Q96D31 whole entry E106D): as the sequence (Q96D31 whole entry) above, with E106D counted along it
Sequence of STIM1/Orai1 E106D (Q13586 23-685 partner): as the sequence (Q13586 23-685 partner) above
Sequence of STIM1-CFP/Orai1-YFP interaction (Q96D31 whole entry): as the sequence (Q96D31 whole entry) above
Sequence of STIM1-CFP/Orai1-YFP interaction (Q13586 23-685): as the sequence (Q13586 23-685 partner) above
Sequence of STIM1/Orai1 D110/112/114A (Q96D31 whole entry D110A/D112A/D114A): as the sequence (Q96D31 whole entry) above, with D110A, D112A, D114A counted along it
Sequence of STIM1/Orai1 D110/112/114A (Q13586 23-685 partner): as the sequence (Q13586 23-685 partner) above

SMILES: NCCOB(c1ccccc1)c1ccccc1 [2-APB, 2-aminoethoxydiphenylborate]
effect on over-expressed Orai1 (Orai1 currents; high concentrations (50 μM)): robust block | effect on Orai1 currents (Orai1 currents; higher concentrations (>40 μM)): inhibit | effect on Orai1 currents (Orai1 currents; low concentrations (5 μM)): enhance | effect on over-expressed Orai2 (Orai2): less sensitive | effect on CRAC currents (CRAC currents; concentrations higher than 10 μM): completely blocked | effect on CRAC currents (CRAC currents; low concentrations (1–5 μM)): enhanced | effect on STIM1/Orai1 currents (STIM1/Orai1 currents; 75 μM): transient stimulation followed by a complete inhibition | effect on Orai3 currents (Orai3; 75 μM, independent of STIM1): robust current stimulation | effect on over-expressed Orai3 (Orai3): robustly stimulated

SMILES: Cc1nnsc1C(=O)Nc1ccc(-n2nc(C(F)(F)F)cc2C(F)(F)F)cc1 [BTP2]
effect on interleukin-2 (IL-2) production in lymphocytes [1]: potently blocks

SMILES: CC/C(=C(/CC)c1ccc(O)cc1)c1ccc(O)cc1 [DES, diethylstilbestrol, reference compound]
block of CRAC/SOC currents in RBL cells [2]: effective block | time to full blockade of STIM1-activated Orai1 currents (STIM1/Orai1 currents; 10 μM (Fig. 2B)): ≤ 50 s | inhibition of maximally activated STIM1/Orai1 currents (STIM1/Orai1 currents; 10 μM): full and rapid blockade

SMILES: O=C(Nc1ccn(Cc2ccccc2Oc2ccccc2)n1)c1c(F)cccc1F [GSK-5503A, 2,6-difluoro-N-(1-(2-phenoxybenzyl)-1H-pyrazol-3-yl)benzamide]
inhibition of maximally activated STIM1/Orai3 currents (STIM1/Orai3 currents): fully inhibited | recovery of Orai3 currents upon wash-out (STIM1/Orai3 currents): not readily reversible | kinetics of Orai1 current inhibition, slower than La^3+ (STIM1/Orai1 currents; 10 μM): 2.5 fold | inhibition of maximally activated STIM1/Orai1 currents (STIM1/Orai1 currents; 10 μM): complete Orai1 current inhibition | recovery of Orai1 currents upon wash-out (STIM1/Orai1 currents): not readily reversible

SMILES: O=C(Nc1ccn(Cc2ccc(O)cc2C(F)(F)F)n1)c1c(F)cccc1F [GSK-7975A, 2,6-difluoro-N-(1-(4-hydroxy-2-(trifluoromethyl)benzyl)-1H-pyrazol-3-yl)benzamide]
Ca^2+ influx in human lung mast cells (human lung mast cells): significantly reduced | release of inflammatory mediators from human lung mast cells (human lung mast cells): significantly reduced | effect on FRET plateau representing STIM1/Orai1 interaction [3]: did not significantly alter | inhibition of maximally 2-APB stimulated Orai3 currents ([4]; 10 μM, 75 μM 2-APB): totally ineffective | inhibition of maximally 2-APB activated Orai3 currents ([4]; 100 μM): full inhibition | inhibition at 50 µM ([4]; read-out: inhibition of maximally 2-APB activated Orai3 currents): 50% | inhibition of RBL CRAC currents [5]: fully blocked | inhibition of L-type Ca^2+ channel currents (L-type Ca^2+ channels): moderate inhibition | inhibition of TRPV6 currents (rat-TRPV6 channels): completely inhibited | inhibition of STIM1-activated Orai1 D110/112/114A currents [6]: substantial inhibition almost comparable to that of wild-type Orai1 | inhibition of STIM1-activated Orai1 E106D currents (STIM1/Orai1 E106D; 10 μM): no inhibition | inhibition of STIM1-mediated Orai1 E106D currents (STIM1/Orai1 E106D; 100 μM): substantially but not fully restored the inhibitory effect | IC50 (CaV1.2 (L-type)): ~8 µM | effect on FRET increase (STIM1 oligomerization) upon store-depletion [7]: unaffected | Hill coefficient, inhibition of Orai3 currents (STIM1/Orai3 currents): ~1 | inhibition of maximally activated STIM1/Orai3 currents (STIM1/Orai3 currents): fully inhibited | recovery of Orai3 currents upon wash-out (STIM1/Orai3 currents): not readily reversible | Hill coefficient, inhibition of Orai1 currents (STIM1/Orai1 currents): ~1 | effect on Ca^2+-induced fast inactivation of STIM1/Orai1 (STIM1/Orai1 currents; 3 μM (Suppl. Fig. 1)): did not significantly increase inactivation | inhibition of CRAC currents upon intracellular application (STIM1/Orai1 currents; 10 μM intracellular application, data not shown): slight inhibition | inhibition of STIM1/Orai1 monovalent currents in divalent free (DVF) solution (STIM1/Orai1 currents; 10 μM, Na^+ as main charge carrier): fully blocked | kinetics of Orai1 current inhibition, slower than La^3+ (STIM1/Orai1 currents; 10 μM): 2.5 fold | inhibition of maximally activated STIM1/Orai1 currents (STIM1/Orai1 currents; 10 μM): complete Orai1 current inhibition | recovery of Orai1 currents upon wash-out (STIM1/Orai1 currents): not readily reversible | amount of Ca^2+ released from ER stores (HEK293 cells; 10 μM pre-incubation, stimulation by carbachol (CCH) or BHQ): not markedly altered | inhibition of endogenous store-operated Ca^2+ entry of HEK293 cells (HEK293 cells; pre-incubation with 10 μM, Fura-2): substantially inhibited

Further lines, with some results ahead:

inhibition of L-type Ca^2+ channel currents (L-type Ca^2+ channels): fully blocked | inhibition of TRPV6 currents (rat-TRPV6 channels): fully blocked | inhibition of maximally activated STIM1/Orai1 currents (STIM1/Orai1 currents; 10 μM): complete inhibition
SMILES: [La+3] [La^3+, reference compound]

inhibition of maximally activated STIM1/Orai1 currents (STIM1/Orai1 currents; 10 μM): reduced Orai1 currents
SMILES: COc1ccc(OC)c(-c2ccc(NC(=O)c3ccncc3F)cc2)c1 [Synta-66, N-(2′,5′-dimethoxy-[1,1′-biphenyl]-4-yl)-3-fluoroisonicotinamide, reference compound]
interference with STIM1 clustering [8]: does not interfere with STIM1 clustering | IC50 (RBL mast cells): 1 to 3 µM | inhibition of maximally activated STIM1/Orai3 currents (STIM1/Orai3 currents): inhibited Orai3 currents at a similar rate to the GSK compounds
